Results on eleven molecules are retold here after ChEMBL document CHEMBL1127304, “The discovery of novel, structurally diverse protein kinase C agonists through computer 3D-database pharmacophore search. Molecular modeling studies” (J Med Chem, 1994).

The target in experiment [1] is T1, Protein kinase C alpha type (Homo sapiens, UniProt P17252). As to the kind of experiment: (§1) Binding affinity with protein kinase C (PK-C) alpha bound to labeled [20-3H]-PDBU at a conc of 30 ug/mL.
The target of experiment [2] is T1, Protein kinase C alpha type. The description is as §1. In a few lines:
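Competitive displacement of [20-³H]phorbol 12,13-dibutyrate bound to PK-C α, with each ligand at a single concentration of 30 μg/mL in media. The read-out is percent inhibition of bound [³H]PDBU.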
The source holds these as a separate data set.

For `O=C1c2ccccc2C(=O)c2c(Nc3ccc(S(=O)(=O)N(CCO)CCO)cc3)ccc(O)c21`, in experiment [1], the inhibitory constant (Ki) (commonly a dissociation constant, usually derived from enzyme kinetics or from competition with a known ligand) worked out at 7.8 µM.
As to `COc1cccc2c1C(=O)c1c(O)c3c(c(O)c1C2=O)C[C@@](O)(/C(CO)=N/NC(=O)c1ccc(Cl)c(Cl)c1)C[C@@H]3OC1CC(N)C(O)C(C)O1` (stereo partly specified), in experiment [2], the inhibition – broadly, the share of the control response that was lost under treatment – was 30%.
Same read-out and setting: for `O=C1c2cccc(O)c2C(=O)c2c(OCCN(CCO)Cc3ccccc3)ccc(O)c21` the value was 34%.
`O=C(OCC(O)C(OC(=O)c1ccccc1)C(CO)OC(=O)c1ccccc1)c1ccccc1` (stereo unspecified) registered a Ki in experiment [1] of 12.9 µM.
The molecule `O=C1c2c(NCCCNCCO)cccc2C(=O)c2c(NCCCNCCO)ccc(O)c21` gave an inhibition in experiment [2] of 30%.
As to `O=C1c2cccc(O)c2C(=O)c2c(OCCN(CCO)Cc3ccccc3)cccc21`, the inhibition in experiment [2] was found to be 25%.
Still for that read-out and setting: for `CC(=O)C(C(=O)CCSCCO)C(SCCO)c1ccc(Cl)c(Cl)c1` (stereo unspecified) the value was 30%; for `CC(=O)O[C@@H]1CC2C(C)(C)C(=O)C=CC2(C)C2CCC3(C)C(=CCC3C(CO)CCC(O)C(=O)C(C)(C)O)C21` (stereo partly specified), 27%.
`CC(=O)OC[C@@]1(C)C(OC(C)=O)CC[C@]2(C)[C@H](CC(OC(C)=O)C3=CCOC3=O)[C@](C)(CO)CC[C@H]21` (stereo partly specified) displayed an inhibitory constant (Ki) in experiment [1] of 37.7 µM.
Same read-out and setting: for `C[C@]12C/C(=C/N(CCO)CCO)C(=O)C[C@@H]1CC[C@@H]1[C@@H]2CC[C@]2(C)[C@@H](O)CC[C@@H]12` the value was 16.1 µM; for `O=C1c2ccccc2C(=O)c2c(Nc3cccc(S(=O)(=O)N(CCO)CCO)c3)ccc(O)c21`, 26.6 µM.
